This note sets out measurements from ChEMBL document CHEMBL1140177 (J Med Chem, 2008).

Values after ≈ are worked out from the molar mass of the structure shown.

The target in data set [1] is Human immunodeficiency virus type 1 reverse transcriptase (Human immunodeficiency virus 1, UniProt Q72547). Nature of the data set: Inhibition of wild type HIV1 RT polymerase by SPA.
Data set [2] deals with Human immunodeficiency virus type 1 reverse transcriptase (Human immunodeficiency virus 1, UniProt Q72547, K103N). Nature of the data set: Inhibition of HIV1 RT polymerase K103N mutant by SPA.
The target in data set [3] is Human immunodeficiency virus type 1 reverse transcriptase (Human immunodeficiency virus 1, UniProt Q72547, Y181C). Briefly: Inhibition of HIV1 RT polymerase Y181C mutant by SPA.
The test system of data set [4] is Human immunodeficiency virus 1. Nature of the data set: Antiviral activity against wild type HIV1 infected in human MT4 cells after 72 hrs in presence of 10% fetal bovine serum. The class given is functional. Particulars: Human immunodeficiency virus 1, MT4, 72 h; read-out: CIC95. The essentials: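 MT-4 human T-lymphoid cells in RPMI 1640 with 10% FBS. CIC95 is the concentration that inhibits viral spread by >95%. Values are either geometric means of two determinations or given with standard deviations for n > 3 or n > 50.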

Data set [5] has as its system Human immunodeficiency virus 1. Nature of the data set: Antiviral activity against HIV1 with reverse transcriptase K103N mutant infected in human MT4 cells after 72 hrs in presence of 10% fetal bovine serum. The class given is functional. Particulars: Human immunodeficiency virus 1, MT4, 72 h; read-out: CIC95. The essentials: (§1)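 Mutant HIV-1 spread was assayed in MT-4 human T-lymphoid cells kept in RPMI 1640 with 10% FBS. CIC95 is the concentration that inhibits viral spread by >95%. Values are geometric means of two determinations, or mean with standard deviation where n > 3. Cytotoxicity was checked up to an assay limit of 8.3 µM.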

Data set [6] concerns Human immunodeficiency virus 1. Nature of the data set: Antiviral activity against HIV1 with reverse transcriptase Y181C mutant infected in human MT4 cells after 72 hrs in presence of 10% fetal bovine serum. The class given is functional. The following applies: Human immunodeficiency virus 1, MT4, 72 h; read-out: CIC95. The essentials: as §1
Data set [7] has as its system Human immunodeficiency virus 1. Nature of the data set: Antiviral activity against wild type HIV1 infected in human MT4 cells after 72 hrs in presence of 50% normal human serum. The class given is functional. Particulars: Human immunodeficiency virus 1, MT4, 72 h; read-out: CIC95. The essentials:
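MT-4 human T-lymphoid cells in RPMI 1640 with 50% NHS. CIC95 is the concentration that inhibits viral spread by >95%. Values are either geometric means of two determinations or given with standard deviations for n > 3 or n > 50.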

Data set [8] can be described thus: AUC in Sprague-Dawley rat at 10 mg/kg, po. Particulars: plasma. Further details: dose 10 mg/kg, route oral. The class given is ADME, organism-based.
Data set [9] can be described thus: Oral bioavailability in Sprague-Dawley rat at 10 mg/kg. The following applies: in vivo. The class given is ADME, organism-based.
The nature of data set [10]: AUC in rhesus monkey at 10 mg/kg, po. The class given is ADME, organism-based, Macaca mulatta. Further details: dose 10 mg/kg, route oral. The following applies: plasma.
Data set [11] is described as follows: Oral bioavailability in rhesus monkey at 10 mg/kg. The class given is ADME, organism-based, Macaca mulatta. The following applies: in vivo.
Another data set deals with Rattus norvegicus. Briefly: Half life in Sprague-Dawley rat at 10 mg/kg, po and 3 mg/kg, iv. The class given is ADME, organism-based. The following applies: in vivo. The procedure, abridged:
(§2)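 Three Sprague-Dawley rats, averaged. Oral dose 10 mpk in 0.5% methocel; intravenous dose 3 mpk in DMSO. Individual values within 25% of mean.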

A short description of data set [12]: Clearance in Sprague-Dawley rat at 10 mg/kg, po and 3 mg/kg, iv. The class given is ADME, organism-based. The following applies: in vivo. The essentials: as §2
Data set [13] in a line: Volume of distribution in Sprague-Dawley rat at 10 mg/kg, po and 3 mg/kg, iv. The class given is ADME, organism-based. Particulars: in vivo. The procedure, abridged:
as §2

The test system of data set [14] is Canis familiaris. Briefly: Half life in Beagle dog at 10 mg/kg, po and 2 mg/kg, iv. The class given is ADME, organism-based, Canis lupus familiaris. The following applies: in vivo. The essentials: (§3)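 Three beagle dogs, averaged. Oral dose 10 mpk in 0.5% methocel; intravenous dose 2 mpk in DMSO. Individual values within 25% of mean.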
A short description of data set [15]: Clearance in Beagle dog at 10 mg/kg, po and 2 mg/kg, iv. The class given is ADME, organism-based, Canis lupus familiaris. Particulars: in vivo. The procedure, abridged:
as §3

Data set [16] in a line: AUC in Beagle dog at 10 mg/kg, po. The class given is ADME, organism-based, Canis lupus familiaris. Particulars: plasma. The arrangement: dose 10 mg/kg, route oral. The procedure, abridged: as §3
Data set [17] can be described thus: Volume of distribution in Beagle dog at 10 mg/kg, po and 2 mg/kg, iv. The class given is ADME, organism-based, Canis lupus familiaris. The following applies: in vivo. The essentials: as §3
A short description of data set [18]: Oral bioavailability in Beagle dog at 10 mg/kg. Particulars: in vivo. The class given is ADME, organism-based, Canis lupus familiaris. The essentials:
as §3

A short description of data set [19]: Clearance in rhesus monkey at 10 mg/kg, po and 2 mg/kg, iv. The class given is ADME, organism-based, Macaca mulatta. The following applies: in vivo.
A short description of data set [20]: Volume of distribution in rhesus monkey at 10 mg/kg, po and 2 mg/kg, iv. The class given is ADME, organism-based, Macaca mulatta. Particulars: in vivo.
Data set [21] is described as follows: Solubility at pH 2. The class given is physicochemical. The following applies: buffer.
Data set [22] concerns Human immunodeficiency virus 1. Briefly: Antiviral activity against wild type HIV1 in presence of 40% normal human serum. The class given is functional, organism-based. The essentials:
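Monogram Bioscience PhenoScreen cell-culture assay run with 40% NHS. […] Value is the geometric mean of n = 2.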

Data set [23] has as its system Human immunodeficiency virus 1. Nature of the data set: Antiviral activity against HIV1 with reverse transcriptase G190A mutant in presence of 40% normal human serum. The class given is functional, organism-based.
Data set [24] relates to Human immunodeficiency virus 1. Nature of the data set: Antiviral activity against HIV1 with reverse transcriptase G190S mutant in presence of 40% normal human serum. The class given is functional, organism-based.
Data set [25] concerns Human immunodeficiency virus 1. Nature of the data set: Antiviral activity against HIV1 with reverse transcriptase L100I mutant in presence of 40% normal human serum. The class given is functional, organism-based.
Data set [26] deals with Human immunodeficiency virus 1. Nature of the data set: Antiviral activity against HIV1 with reverse transcriptase K103N mutant in presence of 40% normal human serum. The class given is functional, organism-based.
The test system of data set [27] is Human immunodeficiency virus 1. Nature of the data set: Antiviral activity against HIV1 with reverse transcriptase Y181C mutant in presence of 40% normal human serum. The class given is functional, organism-based.
For data set [28], the system named is Human immunodeficiency virus 1. Briefly: Antiviral activity against HIV1 with reverse transcriptase Y188L mutant in presence of 40% normal human serum. The class given is functional, organism-based.
The subject of data set [29] is Human immunodeficiency virus 1. Briefly: Antiviral activity against HIV1 with reverse transcriptase V106A mutant in presence of 40% normal human serum. The class given is functional, organism-based.
For data set [30], the system named is Human immunodeficiency virus 1. Briefly: Antiviral activity against HIV1 with reverse transcriptase V179E mutant in presence of 40% normal human serum. The class given is functional, organism-based.
The test system of data set [31] is Human immunodeficiency virus 1. Nature of the data set: Antiviral activity against HIV1 with reverse transcriptase P236L mutant in presence of 40% normal human serum. The class given is functional, organism-based.
Data set [32] has as its system Human immunodeficiency virus 1. Nature of the data set: Antiviral activity against HIV1 with reverse transcriptase F227L mutant in presence of 40% normal human serum. The class given is functional, organism-based.
The subject of data set [33] is Human immunodeficiency virus 1. Briefly: Antiviral activity against HIV1 with reverse transcriptase K101E/G190A mutant in presence of 40% normal human serum. The class given is functional, organism-based.
For data set [34], the system named is Human immunodeficiency virus 1. Briefly: Antiviral activity against HIV1 with reverse transcriptase K103N/G190A mutant in presence of 40% normal human serum. The class given is functional, organism-based.
The test system of data set [35] is Human immunodeficiency virus 1. Briefly: Antiviral activity against HIV1 with reverse transcriptase K103N/P225H mutant in presence of 40% normal human serum. The class given is functional, organism-based.
Data set [36] has as its system Human immunodeficiency virus 1. Nature of the data set: Antiviral activity against HIV1 with reverse transcriptase K103N/V179E mutant in presence of 40% normal human serum. The class given is functional, organism-based.
Data set [37] relates to Human immunodeficiency virus 1. Briefly: Antiviral activity against HIV1 with reverse transcriptase K103N/Y181C mutant in presence of 40% normal human serum. The class given is functional, organism-based.
Data set [38] concerns Human immunodeficiency virus 1. Briefly: Antiviral activity against HIV1 with reverse transcriptase Y181C/G190A mutant in presence of 40% normal human serum. The class given is functional, organism-based.
Data set [39] concerns Human immunodeficiency virus 1. Nature of the data set: Antiviral activity against HIV1 with reverse transcriptase K103N/Y181C/G190A mutant in presence of 40% normal human serum. The class given is functional, organism-based.
The species named for data set [40] is Canis familiaris. Briefly: Toxicity in cardiovascular dog model assessed as effect on QTc intervals. The class given is organism-based, Canis lupus familiaris, Heart. The following applies: in vivo. The essentials: (§4)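 Conscious dog cardiovascular model, with QTc, heart rate and blood pressure monitored at plasma levels up to 55 µM.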
The species entered for data set [41] is Canis familiaris. Nature of the data set: Toxicity in cardiovascular dog model assessed as effect on heart rate. The class given is organism-based, Canis lupus familiaris. Particulars: in vivo. The essentials: as §4
For data set [42], the species on record is Canis familiaris. Nature of the data set: Toxicity in cardiovascular dog model assessed as effect on blood pressure. The class given is organism-based, Canis lupus familiaris. Particulars: in vivo. The procedure, abridged: as §4

One may read the IC50 as the midpoint of a concentration-inhibition curve. For `N#Cc1cc(Cl)cc(Oc2cc(OCc3n[nH]c4ccncc34)ccc2Cl)c1`, the IC50 in data set [1] turned out to be 1.2 nM; in [2], 3.8 nM; in data set [3] it was 6.2 nM. Also, the IC95 in data set [4] is 169 nM; in data set [5], 922 nM; in [6], 278 nM; in [7], 307 nM.

The AUC is the area under the concentration-time curve, a measure of exposure. What is called bioavailability is the share of a dose that reaches the circulation, judged against a reference dose that is usually intravenous. The solubility is the dissolved amount per volume that the medium holds. Take `N#Cc1cc(Cl)cc(Oc2cc(OCc3n[nH]c4nc(N)ccc34)ccc2Cl)c1`: the IC95 came to 8.4 nM in data set [4], 11.4 nM in [5], 19 nM in data set [6] and 34 nM in data set [7]. Further, the AUC is 22.7 µM·h in data set [8], 0.3 µM·h in data set [10] and 31.3 µM·h in [16]. For the same compound, the bioavailability in data set [9] came out at 52%; in [11], 1%; in data set [18] it was 47%. Besides, the t1/2 is 3.5 h in the data set on Rattus norvegicus and 3.9 h with Canis familiaris [14]. Further, the clearance in data set [12] is 9 mL/min/kg; in data set [15], 5.8 mL/min/kg; in data set [19] it was 15.8 mL/min/kg. The figures for the Vd in [13], in data set [17] and in data set [20] were 2 L/kg, 1.7 L/kg and 1.9 L/kg, respectively. The solubility in data set [21] was found to be 10 µg/mL (≈ 23.5 µM). Moreover, the IC50 in data set [22] amounted to 1.35 nM; in data set [23], 1.5 nM; in data set [24], 7.6 nM; in [25], 1.8 nM; in [26], 4.4 nM; in data set [27], 5.6 nM. In addition, the IC50 was over 1000 nM in data set [28]; 147 nM in [29]; 5 nM in data set [30]; 4.2 nM in [31]; 0.7 nM in data set [32]; 10.1 nM in data set [33]. In addition, the IC50 in [34] turned out to be 9.6 nM; in data set [35], 1.2 nM; in data set [36] it was 9.6 nM; in [37] it was 84 nM; in data set [38], 14.8 nM; in data set [39] it was 98.3 nM. Further, the Activity result in the data set listed under Canis familiaris [40], in the data set listed under Canis familiaris [41] and in the data set listed under Canis familiaris [42] was “Non-toxic” throughout.
